The list is not random: actives were taken first. Their share in the collection is about 1.8%.
pCIP destab – p/CIP protein destabilization; F442A p/CIP-EGFP cells, EGFP fluorescence, 16 h; decrease of EGFP signal, % at 10 µM; 290,000 compounds, 0.01% hits; AID 1984;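 active = EGFP signal decrease of at least 30% at 10 µM or well 3 SD below plate mean, unless failing retest; inactive = the rest, including hits failing retest or dose response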
APOBEC3G inh – inhibitors of human APOBEC3G DNA deaminase | Q9HC16 | 330,000 compounds, 0.28% hits | inhibition, % at 20 µM | recombinant A3G, ssDNA deamination FAM/TAMRA fluorescence | AID 493012;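 active = inhibition of at least 40% at 20 µM, with no more than 30% in the related APOBEC3A deaminase screen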;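 also: plate controls were DMSO wells with A3G for no effect and wells lacking A3G enzyme for full effect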
APOBEC3A inh – blocks human APOBEC3A ssDNA deamination. P31941. recombinant A3A, FAM/TAMRA ssDNA deamination fluorescence. inhibition, % at 20 µM. 330,000 compounds, 0.41% hits. AID 493011;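 active = at least 40% inhibition at 20 µM here, with at most 30% in a related deaminase screen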;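 also: plate controls were A3A with DMSO for no effect and wells lacking A3A enzyme for full effect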
PHOSPHO1 inh – blocks human PHOSPHO1 phosphatase activity. Q8TCT1. recombinant PHOSPHO1, absorbance phosphatase assay. inhibition, % at 13.3 µM. 290,000 compounds, 1.1% hits; in the data active = inhibition above about 60%
Target sequence (Q8TCT1 whole entry, looked up): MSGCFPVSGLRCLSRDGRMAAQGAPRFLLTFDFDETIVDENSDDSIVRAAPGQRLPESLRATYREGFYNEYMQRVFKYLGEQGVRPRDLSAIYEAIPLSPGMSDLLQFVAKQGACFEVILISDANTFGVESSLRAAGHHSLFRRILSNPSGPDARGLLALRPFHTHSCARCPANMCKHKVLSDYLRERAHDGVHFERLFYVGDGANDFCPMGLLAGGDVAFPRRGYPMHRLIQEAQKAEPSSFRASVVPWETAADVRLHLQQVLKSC
TbMetRS inhib – blocks T. brucei methionyl-tRNA synthetase activity | purified T. brucei MetRS, ATP depletion, Kinase-Glo luminescence | inhibition, % at 11.9 µM | 360,000 compounds, 0.4% hits;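 active = inhibition above a per-plate cutoff of the control wells' mean inhibition plus 3 SD, cut at about 5.5% in these data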;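 also: 0% = DMSO wells median and 100% = median of wells with control inhibitor compound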
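Measured by: Kinase-Glo luciferase luminescence reporting remaining unconsumed ATP. Material: purified T. brucei MetRS enzyme. Doses: 11.9 µM compound single dose, 0.9% DMSO. Medium: HEPES buffer containing pyrophosphatase, BSA, spermine, DTT. Times: 15 min preincubation, 2 h reaction, all 25 °C. Reagent: methionine, ATP and bulk E. coli tRNA.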
Tb MetRS conf – Trypanosoma brucei MetRS inhibition confirmed | shares compounds with TbMetRS inhib | T. brucei MetRS enzyme, luminescence (ATP depletion) | inhibition, % at 11.9 µM | 1,400 compounds, 93% hits | AID 624412; in the data active = inhibition above about 7%
Jurkat tox – Jurkat T cell cytotoxicity for MetRS hits; Jurkat cells viability, ATP luminescence; shares compounds with TbMetRS inhib; 1,400 compounds, 12% hits; AID 624413; inhibition, % at 8.3 µM; in the data active = inhibition above about 15%;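 also: 0% = vehicle and 100% = reference inhibitor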
Tb MetRS inh FP – T. brucei MetRS inhibition, orthogonal assay; purified T. brucei MetRS, fluorescence polarization; 1,400 compounds, 44% hits; inhibition, % at 11.9 µM; shares compounds with TbMetRS inhib; in the data active = inhibition above about 17%;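 also: 0% = vehicle wells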
* = called active by the depositor; nt = no result given.

SMILES	pCIP destab	APOBEC3G inh	APOBEC3A inh	PHOSPHO1 inh	TbMetRS inhib	Tb MetRS conf	Jurkat tox	Tb MetRS inh FP
COC(=O)C1=C(c2cc3ccccc3o2)C[C@@H]2CC[C@H]1N2C(=O)N1CCC(C)CC1	nt	-3	-1	nt	0	nt	nt	nt
CCCCn1c(NS(=O)(=O)c2ccccc2)c(C(=O)OCC)c2nc3ccccc3nc21	-18	nt	nt	83*	13*	4	10	-1
CCC(C)NC(=O)c1c(N)n(CCCOC)c2nc3ccccc3nc12 (centres undefined)	-13	-10	-7	1	5.7*	5	4	0
CCOP(=O)(OCC)c1cc(C)c(O)c(C(C)(C)C)c1	1	-5	-3	32	0	nt	nt	nt
NNC(=O)CN1C(=O)CN=C(c2ccccc2)c2cc(Br)ccc21	-6	12	3	20	22*	3	1	6
COCCCn1c(N)c(C(=O)Nc2ccccc2)c2nc3ccccc3nc21	-9	-2	1	36	2	nt	nt	nt
Cn1ncnc2c(=O)n(C)c(=O)nc1-2	36	-4	-2	79*	40*	21*	87*	5
CN1CCN(CC(=O)Nc2ccc([N+](=O)[O-])cc2C(=O)c2ccccc2)CC1	-11	-5	0	29	0	nt	nt	nt
COC(=O)C1=C(c2ccc(-c3ccccc3)c(F)c2)C[C@@H]2CC[C@H]1N2C(=O)NCc1cc(C)oc1C(F)(F)F	nt	-4	1	nt	0	nt	nt	nt
CCC(C)NC(=O)c1c(N)n(Cc2ccc3c(c2)OCO3)c2nc3ccccc3nc12 (centres undefined)	4	-4	-2	-8	6.3*	4	0	5
